The results in this text go back to ChEMBL document CHEMBL1157192, “No carrier added synthesis of O-(2'-[18F]fluoroethyl)-L-tyrosine via a novel type of chiral enantiomerically pure precursor, NiII complex of a (S)-tyrosine Schiff base” (Bioorg Med Chem, 2008).

Conditions in all cases: in vivo
Series [1] is described as follows: Biodistribution in abscess of Wistar rat bearing turpentine-induced aseptic abscess at 150-180 uCi after 40 mins. The class given is ADME, organism-based. In short, it runs like this: (§1)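 Male Wistar rats (150–200 g) received 150–180 μCi ([…]) [18F]FET in 0.3 mL isotonic solution via the jugular vein. They were killed at 40 min. Organs were dissected, blotted of blood, weighed and gamma-counted, and values are given as %ID/g, with five rats per time point. Glioma35 homografts grew for 14 days after subcutaneous or intramuscular injection into the right hind limb. Abscesses were raised by turpentine oil (10 μL) into the right hind-limb muscle 24 h before the experiment.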

A short description of series [2]: Biodistribution in urinary bladder of Wistar rat bearing turpentine-induced aseptic abscess at 150-180 uCi after 40 mins. The class given is ADME, organism-based. In short, it runs like this: as §1
Series [3] deals with Liver. In words: Biodistribution in liver of Wistar rat bearing glioma35 rat tumor at 150-180 uCi after 40 mins. The class given is ADME, organism-based. In short, it runs like this: as §1
Series [4] in a line: Biodistribution in urinary bladder of Wistar rat bearing glioma35 rat tumor at 150-180 uCi after 40 mins. Format: ADME, organism-based. In short, it runs like this:
as §1

The test system of series [5] is Brain. The series can be described thus: Biodistribution in brain of Wistar rat bearing turpentine-induced aseptic abscess at 150-180 uCi after 40 mins. Format: ADME, organism-based. In a few lines: as §1
For series [6], the system named is Kidney. In words: Biodistribution in kidney of Wistar rat bearing turpentine-induced aseptic abscess at 150-180 uCi after 40 mins. The class given is ADME, organism-based. In a few lines:
as §1

For series [7], the system named is Blood. In words: Biodistribution in blood of Wistar rat bearing glioma35 rat tumor at 150-180 uCi after 40 mins. The class given is ADME, organism-based. In short, it runs like this:
as §1

Series [8] relates to Kidney. In words: Biodistribution in kidney of Wistar rat bearing glioma35 rat tumor at 150-180 uCi after 40 mins. The class given is ADME, organism-based. In short, it runs like this:
as §1

Series [9] is described as follows: Biodistribution in tumor of Wistar rat bearing glioma35 rat tumor at 150-180 uCi after 40 mins. Format: ADME, organism-based, Neoplasm. In short, it runs like this: as §1
Series [10] concerns Brain. The series can be described thus: Biodistribution in brain of Wistar rat bearing glioma35 rat tumor at 150-180 uCi after 40 mins. Format: ADME, organism-based. In short, it runs like this: as §1
Series [11] concerns Blood. The series can be described thus: Biodistribution in blood of Wistar rat bearing turpentine-induced aseptic abscess at 150-180 uCi after 40 mins. The class given is ADME, organism-based. In short, it runs like this: as §1
In series [12] the test system is Liver. In words: Biodistribution in liver of Wistar rat bearing turpentine-induced aseptic abscess at 150-180 uCi after 40 mins. The class given is ADME, organism-based. In short, it runs like this: as §1
For series [13], the system named is Muscle tissue. In words: Biodistribution in muscle of Wistar rat bearing glioma35 rat tumor at 150-180 uCi after 40 mins. The class given is ADME, organism-based. In short, it runs like this:
as §1

For series [14], the system named is Heart. The series can be described thus: Biodistribution in heart of Wistar rat bearing turpentine-induced aseptic abscess at 150-180 uCi after 40 mins. The class given is ADME, organism-based. In a few lines: as §1
Series [15] concerns Heart. In words: Biodistribution in heart of Wistar rat bearing glioma35 rat tumor at 150-180 uCi after 40 mins. The class given is ADME, organism-based. In a few lines: as §1
Series [16] deals with Muscle tissue. In words: Biodistribution in muscle of Wistar rat bearing turpentine-induced aseptic abscess at 150-180 uCi after 40 mins. Format: ADME, organism-based. In a few lines:
as §1

SMILES strings stand for the structures.

Take `N[C@@H](Cc1ccc(OCC[18F])cc1)C(=O)O` [FLORETYROSINE F18]: the Drug uptake in series [1] stood at 1.75 % ID/g; in series [2], 3.94 % ID/g; in the series on Liver [3], 1.03 % ID/g; in series [4], 2.51 % ID/g; in the series on Brain [5] it was 1 % ID/g; in the series with Kidney [6], 1.58 % ID/g. Besides, the Drug uptake in the series with Blood [7] was determined as 1.24 % ID/g; in the series with Kidney [8], 0.86 % ID/g; in [9], 2.53 % ID/g; with Brain [10], 0.54 % ID/g; in the series with Blood [11], 1.45 % ID/g; in the series on Liver [12], 1.24 % ID/g. In addition, the Drug uptake with Muscle tissue [13] is on record as 0.84 % ID/g; in the series on Heart [14], 1.47 % ID/g; in the series on Heart [15], 0.98 % ID/g; in the series on Muscle tissue [16], 1.32 % ID/g.
